# Data published in ChEMBL document CHEMBL1125212, “Dual-action cephalosporins: cephalosporin 3'-quinolone carbamates” (J Med Chem, 1991).
# How the values were obtained:
# Citrobacter freundii = experiment: The compound was tested in vitro for minimum inhibitory concentration against Citrobacter Freundii BS-16; assay type: functional
# Summary of the method: (§1)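 Agar dilution on Mueller-Hinton agar using 2-fold serial dilutions, giving final 128 to 0.0156 μg/mL (extended to 0.000977 μg/mL where needed). Inoculum was overnight broth culture diluted 100-fold, about 3×10^4 CFU/spot, applied by replicator. MIC read after overnight incubation at 36 °C.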
# Escherichia coli [1] = experiment: The compound was tested in vitro for minimum inhibitory concentration against Escherichia coli ATCC 25922; assay type: functional; summary of the method: as §1
# Escherichia coli [2] = experiment: Minimum inhibitory concentration required to inhibit the activity of Escherichia coli ATCC 25922; assay type: functional; summary of the method: as §1
# Escherichia coli [3] = experiment: Minimum inhibitory concentration required to inhibit the activity of Escherichia coli UB1005; assay type: functional; summary of the method: as §1
# Escherichia coli [4] = experiment: Minimum inhibitory concentration for inhibition of [14C]- Pen G binding to Escherichia coli UB1005; assay type: functional
# Summary of the method: (§2)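 Membranes from sonicated E. coli UB1005 were solubilized. Binding to penicillin-binding proteins was measured as inhibition of [14C]penicillin G binding.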
# Escherichia coli [5] = experiment: The compound was tested in vitro for minimum inhibitory concentration against Escherichia coli 257; assay type: functional; summary of the method: as §1
# Enterococcus faecalis = experiment: The compound was tested in vitro for minimum inhibitory concentration against Enterococcus faecalis ATCC 29212; assay type: functional; summary of the method: as §1
# Escherichia coli [6] = experiment: The compound was tested in vitro for minimum inhibitory concentration against Escherichia coli TEM-1; assay type: functional; summary of the method: as §1
# Enterobacter cloacae = experiment: The compound was tested in vitro for minimum inhibitory concentration against Enterobacter cloacae P99; assay type: functional
# Escherichia coli [7] = experiment: Inhibitory activity on replicative DNA biosynthesis in Escherichia coli H560 (permeabilised cells); assay type: functional, organism-based
# Summary of the method: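 E. coli H560 cells permeabilized with toluene. ATP-dependent incorporation of [3H]thymidine into trichloroacetic acid-insoluble material was measured. IC50 taken as the concentration giving 50% inhibition.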
# Micrococcus luteus = experiment: The compound was tested in vitro for minimum inhibitory concentration against Micrococcus luteus ATCC 9341; assay type: functional; summary of the method: as §1
# Proteus mirabilis = experiment: The compound was tested in vitro for minimum inhibitory concentration against Proteus mirabilis 90; assay type: functional
# Summary of the method: (§3)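 Proteus MICs by agar dilution on Mueller-Hinton medium containing 3% agar. Serial 2-fold dilutions gave final 128 to 0.0156 μg/mL (further to 0.000977 μg/mL). Inoculum was overnight broth diluted 100-fold, about 3×10^4 CFU/spot. Plates read after overnight incubation at 36 °C.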
# Pseudomonas aeruginosa [8] = experiment: The compound was tested in vitro for minimum inhibitory concentration against Pseudomonas aeruginosa 18S/H; assay type: functional; summary of the method: as §1
# Escherichia coli [9] = experiment: The compound was evaluated for the inhibition of [14C]- Pen G binding to Escherichia coli UB1005 penicillin-binding protein 1a 90 kDa.; summary of the method: as §2
# Escherichia coli [10] = experiment: The compound was evaluated for the inhibition of [14C]- Pen G binding to Escherichia coli UB1005 penicillin-binding protein 1b 90 kDa.; summary of the method: as §2
# Escherichia coli [11] = experiment: The compound was evaluated for the inhibition of [14C]- Pen G binding to Escherichia coli UB1005 penicillin-binding protein 2 66 kDa.; summary of the method: as §2
# Escherichia coli [12] = experiment: The compound was evaluated for the inhibition of [14C]- Pen G binding to Escherichia coli UB1005 penicillin-binding protein 3 60 kDa.; summary of the method: as §2
# Pseudomonas aeruginosa [13] = experiment: The compound was tested in vitro for minimum inhibitory concentration against Pseudomonas aeruginosa 8780; assay type: functional; summary of the method: as §1
# Proteus vulgaris = experiment: The compound was tested in vitro for minimum inhibitory concentration against Proteus vulgaris 1028 BC; assay type: functional; summary of the method: as §3
# Staphylococcus aureus [14] = experiment: The compound was tested in vitro for minimum inhibitory concentration against Staphylococcus aureus 67-0; assay type: functional; summary of the method: as §1
# Staphylococcus aureus [15] = experiment: The compound was tested in vitro for minimum inhibitory concentration against Staphylococcus aureus 753; assay type: functional; summary of the method: as §1
# Streptococcus pyogenes = experiment: The compound was tested in vitro for minimum inhibitory concentration against Streptococcus pyogenes; assay type: functional
# Summary of the method: (§4)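 Streptococci tested by agar dilution on brain heart infusion agar with 20 units/mL bovine liver catalase. Final drug range 128 to 0.0156 μg/mL by 2-fold steps, extended to 0.000977 μg/mL when required. Inoculum about 3×10^4 CFU/spot from overnight broth diluted 100-fold. MIC after overnight incubation at 36 °C.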
# Serratia marcescens = experiment: The compound was tested in vitro for minimum inhibitory concentration against Serratia marcescens 1071; assay type: functional; summary of the method: as §1
# Streptococcus pneumoniae = experiment: The compound was tested in vitro for minimum inhibitory concentration against Streptococcus pneumoniae 6301; assay type: functional; summary of the method: as §4
# Staphylococcus aureus [16] = experiment: The compound was tested in vitro for minimum inhibitory concentration against Staphylococcus aureus smith; assay type: functional; summary of the method: as §1
# Klebsiella pneumoniae = experiment: The compound was tested in vitro for minimum inhibitory concentration against Klebsiella pneumoniae A; assay type: functional; summary of the method: as §1
Structure (SMILES),MIC (Escherichia coli [1]) [µg/mL],MIC (Escherichia coli [2]) [µg/mL],MIC (Escherichia coli [3]) [µg/mL],MIC (Escherichia coli [5]) [µg/mL],MIC (Enterococcus faecalis) [µg/mL],MIC (Escherichia coli [6]) [µg/mL],MIC (Enterobacter cloacae) [µg/mL],IC50 (Escherichia coli [7]) [µg/mL],MIC (Micrococcus luteus) [µg/mL],MIC (Proteus mirabilis) [µg/mL],MIC (Pseudomonas aeruginosa [8]) [µg/mL],MIC (Pseudomonas aeruginosa [13]) [µg/mL],MIC (Proteus vulgaris) [µg/mL],MIC (Staphylococcus aureus [14]) [µg/mL],MIC (Staphylococcus aureus [15]) [µg/mL],MIC (Streptococcus pyogenes) [µg/mL],MIC (Serratia marcescens) [µg/mL],MIC (Streptococcus pneumoniae) [µg/mL],MIC (Staphylococcus aureus [16]) [µg/mL],MIC (Klebsiella pneumoniae) [µg/mL],also measured
O=C(COc1ccccc1)N[C@@H]1C(=O)N2C(C(=O)O)=C(COC(=O)N3CCN(c4cc5c(cc4F)c(=O)c(C(=O)O)cn5C4CC4)CC3)CS[C@H]12,0.063,0.06,2,0.063,4,0.063,0.031,4.2,0.031,0.125,0.5,1,0.125,4,4,0.031,0.25,0.031,0.25,0.25,MIC (Citrobacter freundii): 0.063 µg/mL; MIC (Escherichia coli [4]): 2 µg/mL; Inhibitory concentration (Escherichia coli [9]): > 100 µg/mL; Inhibitory concentration (Escherichia coli [10]): > 100 µg/mL; Inhibitory concentration (Escherichia coli [11]): > 100 µg/mL; Inhibitory concentration (Escherichia coli [12]): > 100 µg/mL
CCN1CCN(C(=O)NC(C(=O)N[C@@H]2C(=O)N3C(C(=O)O)=C(COC(=O)N4CCN(c5cc6c(cc5F)c(=O)c(C(=O)O)cn6C5CC5)CC4)CS[C@H]23)c2ccccc2)C(=O)C1=O (some centres undefined),0.063,0.06,1,0.063,4,0.063,0.031,9,0.125,1,1,2,0.063,4,1,0.063,0.125,0.031,0.5,0.125,MIC (Citrobacter freundii): 0.063 µg/mL; MIC (Escherichia coli [4]): 1 µg/mL; Inhibitory concentration (Escherichia coli [9]): 10 µg/mL; Inhibitory concentration (Escherichia coli [10]): 10 µg/mL; Inhibitory concentration (Escherichia coli [11]): > 100 µg/mL; Inhibitory concentration (Escherichia coli [12]): 0.5 µg/mL
O=C(O)C1=C(COC(=O)N2CCN(c3cc4c(cc3F)c(=O)c(C(=O)O)cn4C3CC3)CC2)CS[C@@H]2[C@H](NC(=O)C(O)c3ccccc3)C(=O)N12 (some centres undefined),0.031,0.03,1,0.031,4,0.031,< 0.016,4,0.031,0.25,0.5,1,0.063,2,0.5,< 0.016,0.125,0.031,0.25,0.063,MIC (Citrobacter freundii): 0.031 µg/mL
CC(C)(O/N=C(\C(=O)N[C@@H]1C(=O)N2C(C(=O)O)=C(COC(=O)N3CCN(c4cc5c(cc4F)c(=O)c(C(=O)O)cn5C4CC4)CC3)CS[C@H]12)c1csc(N)n1)C(=O)O,0.063,0.06,1,0.063,1,0.063,0.63,2,1,0.25,1,1,0.125,4,4,0.25,0.5,0.25,1,0.25,MIC (Citrobacter freundii): 0.125 µg/mL; MIC (Escherichia coli [4]): 1 µg/mL; Inhibitory concentration (Escherichia coli [9]): 100 µg/mL; Inhibitory concentration (Escherichia coli [10]): 10 µg/mL; Inhibitory concentration (Escherichia coli [11]): > 100 µg/mL; Inhibitory concentration (Escherichia coli [12]): < 0.1 µg/mL
O=CN[C@@H]1C(=O)N2C(C(=O)O)=C(COC(=O)N3CCN(c4cc5c(cc4F)c(=O)c(C(=O)O)cn5C4CC4)CC3)CS[C@H]12,0.063,0.06,2,0.063,4,0.063,0.031,0.5,0.5,1,1,2,0.063,4,1,0.125,0.125,0.063,0.5,0.25,MIC (Escherichia coli [4]): 2 µg/mL; Inhibitory concentration (Escherichia coli [9]): > 100 µg/mL; Inhibitory concentration (Escherichia coli [10]): > 100 µg/mL; Inhibitory concentration (Escherichia coli [11]): > 100 µg/mL; Inhibitory concentration (Escherichia coli [12]): 100 µg/mL
